Bioassay records deposited in PubChem by several laboratories.
Many of the other results were omitted from the sample, so hits are more common in it than they were.
CHOP inhibitor – inhibitors of CHOP promoter induction, primary screen, cell-based, unfolded protein response, luciferase reporter | CHO-K1 CHOP-promoter luciferase, tunicamycin-induced, 15-18 h | inhibition, % at 10 µM | actives 3.8% (n = 220,000) | AID 2732, 2010;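 active = compounds that reduced the stress-induced luciferase reporter signal by more than about 70% of percent inhibition, limit read from the data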;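 also: 0% = tunicamycin plus vehicle and 100% = wells without tunicamycin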
Cardio protect – cardioprotection against H2O2-induced cell death, primary screen, uHTS, H9c2 cells, ATPLite luminescence; H9c2 cardiomyocytes, H2O2 injury protection, 2 h; protection from H2O2 cell death, % at 20 µM; actives 0.63% (n = 360,000);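 active = compounds giving at least 50% protection of heart cells from peroxide-induced death in the single-dose screen, raw or plate-pattern-corrected value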;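 also: 0% = DMSO wells with peroxide and 100% = DMSO wells without peroxide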
CHOP UPR activ – activators of apoptotic CHOP UPR arm, primary screen, cell-based, CHO-CHOP luciferase reporter, luminescence, uHTS; UPR activation; percent of tunicamycin response over DMSO baseline; activation, % at 10 µM; actives 0.34% (n = 330,000); AID 449763, 2010;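 active = at 10 µM dose, activation of 40% or more, normalized to positive control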;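 also: 100% = tunicamycin at 10 µg/mL and 0% = DMSO alone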
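assay system = CHO CHOP reporter cells | amount = 500 CHO-CHOP cells per well | buffer or medium = F12 with 10% FBS | incubation = 16-18 h cell attachment, then 6 h compound exposure, 37 °C | detection = luminescence read with Steady-Glo | read-out = percent activation relative to tunicamycin control | controls = tunicamycin high control, DMSO low control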
hiPSC survival – enhancers of single-cell hiPSC survival, primary screen, ATPlite luminescence | survival enhancement, % at 20 µM | AID 602274, 2012 | actives 0.044% (n = 360,000) | 100% = ROCK inhibitor wells, 0% = DMSO; in the data active = survival enhancement above about 18%;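 also: cells exposed to compounds for 16 hours before the ATP read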
UPR XBP1 act – activators of adaptive XBP1 UPR arm, primary screen, cell-based, CHO-XBP1 luciferase reporter, luminescence, uHTS; actives 0.33% (n = 330,000); AID 463104, 2010; activation, % at 20 µM; IRE1-XBP1 UPR activation; percent of tunicamycin response, DMSO as zero;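 active = versus positive control, 20 µM dose yields 30% or more activation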;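 also: 100% = tunicamycin at 10 µg/mL and 0% = DMSO only wells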
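incubation = overnight seeding at 37 °C, 6 h compound treatment at 37 °C | assay system = CHO-XBP1 cells stably carrying IRE1-XBP1-driven luciferase reporter | input = 1000 cells per well | detection = luciferase luminescence | dosing = single point, 20 µM final compound, 1% DMSO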
CHOP confirm – retest of CHOP induction inhibitors, confirmation, cell-based; inhibition, % at 10 µM; CHO-CHOP promoter luciferase reporter, tunicamycin-induced, luminescence; shares compounds with CHOP inhibitor; actives 45% (n = 2,100);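 active = mean of three repeat readings of reporter signal inhibition above a set limit, cut at about 70% in these data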;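 also: 0% = tunicamycin plus vehicle and 100% = wells lacking tunicamycin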
* = called active by the depositor; / = no result shown.

SMILES	CHOP inhibitor	Cardio protect	CHOP UPR activ	hiPSC survival	UPR XBP1 act	CHOP confirm
CCCCNC(=S)N(CCCO)Cc1cc2cc3c(cc2[nH]c1=O)OCO3	/	2	/	2	/	/
Cc1ccnc(Nc2nc(-c3ccc(O)cc3)cs2)c1	/	-14	6	2	-3	/
CCOc1ccccc1N(C(=O)c1snc(C(N)=O)c1N)C(C(=O)NCc1ccccc1)c1ccc(O)cc1 (stereo not given)	/	2	-1	0	-2	/
CC1=CCC[C@@H]2[C@@](C)(CC/C(C)=C/C(=O)O)[C@H](C)CC[C@@]12C	99*	0	1	7	-1	112*
CS(=O)(=O)Nc1ccc2c(c1)[C@H]1C[C@H](CC(=O)NCc3ccccc3)O[C@H](CO)[C@H]1O2	/	4	/	1	/	/
C(=C1/CCCC2=C1Nc1ncnn1C2c1ccccc1)/c1ccccc1 (stereo not given)	112*	/	6	/	-8	58
Cc1ccc(-c2nnc(SCC(=O)Nc3ccc(S(=O)(=O)N4CCCCCC4)cc3)o2)cc1	101*	-7	0	-1	0	36
COc1ccc(/C=C2/SC(=S)N(CCCC(=O)Nc3ccc(O)cc3)C2=O)cc1	99*	-6	-6	0	-3	118*
CCNC(=O)[C@H]1O[C@@H](n2cnc3c(N)nc(NCCc4ccc(CCC(=O)O)cc4)nc32)C(O)[C@H]1O (stereo not given in full)	-16	/	/	/	/	/
CCc1ccc(-c2nc(CSCC(=O)NCc3ccco3)c(C)o2)cc1	102*	-13	/	-2	/	135*
CC(C)(C)c1cc(-c2nc(N)nc(N)n2)cc(C(C)(C)C)c1	103*	3	1	0	-2	57
C[C@@H]1CN([C@H](C)CO)C(=O)c2cc(-c3ccccc3)cnc2O[C@@H]1CN(C)C(=O)C1CCOCC1	/	-1	/	-1	/	/
Cc1ccccc1OCc1nc(-c2ccccc2)no1	100*	-2	6	-1	3	0
COc1cc(N=c2ssnc2Cl)cc(OC)c1	106*	-1	3	5	0	20
COc1ccc(COc2ccc3c(C)cc(=O)oc3c2)cc1	/	-3	8	0	-2	/
FC(F)(F)c1cccc(NC(=S)NC(c2ccccc2)c2ccccc2)c1	103*	-27	/	0	/	75*
CCC(C)c1ccc(NC(=S)NCc2ccccc2OC)cc1 (stereo not given)	97*	-12	/	-3	/	69
Cc1cc2c(=O)[nH]c(N)nc2[nH]1	/	32	/	0	/	/
Cc1cc(C)cc(N(CC(=O)Nc2ccc(-c3nc4ccc(C)cc4s3)cc2)S(C)(=O)=O)c1	52	-10	6	1	1	/
O=S(=O)(c1ccccc1)N1CCC(n2nnc3cc(F)ccc32)CC1	-11	-1	0	1	0	/
Cc1ccc(Cl)cc1NC(=O)COC(=O)CC1CC2CCC1C2 (stereo not given)	100*	6	-1	4	-1	68
O=C(CSc1nnc(SCc2cccc3ccccc23)s1)N/N=C/c1c[nH]c2ccccc12	105*	-14	0	1	3	34
Cc1ccc(S(=O)(=O)/N=C2/C=C(Sc3ncn[nH]3)C(=O)c3ccccc32)c(C)c1	109*	/	/	/	/	-8
O=C1c2cccc3c([N+](=O)[O-])ccc(c23)C(=O)N1c1nccs1	110*	-23	-9	-6	-6	38
Cc1cc(C)c(S(=O)(=O)NCCn2c(C)cc3ccccc32)c(C)c1	102*	-6	0	-2	-4	75*
SMILES	CHOP inhibitor	Cardio protect	CHOP UPR activ	hiPSC survival	UPR XBP1 act	CHOP confirm
C#CCSc1nncn1C(=O)/C=C/c1ccccc1	105*	/	5	/	1	-8
COc1ccc(NC(=O)c2cc3cccc(OC)c3oc2=Nc2ccc(C(=O)O)cc2)cc1OC	103*	49	/	0	/	110*
CCC(C)Sc1ccc([C@@H]2[C@H]3C(=O)N(CC)C(=O)[C@H]3[C@]3(C(=O)OC)CCCCN23)cc1 (stereo not given in full)	/	-6	1	-2	1	/
C[C@@H](Oc1ccc(Oc2cnc3ccc(Cl)cc3n2)cc1)C(=O)O	-5	/	/	/	/	/
CCOC(=O)C1CCN(CC(O)COc2ccc(C(C)(C)C)cc2)CC1 (stereo not given)	37	-19	0	-3	-2	/
CC(CC(=O)Nc1ccc2c(c1)c(=O)n(C)n2-c1ccc2ccccc2c1)C(F)(F)F (stereo not given)	/	-8	/	-1	/	/
